From ChEMBL document CHEMBL1828605, “Synthesis, antiviral activity, cytotoxicity and cellular pharmacology of l-3'-azido-2',3'-dideoxypurine nucleosides” (Eur J Med Chem, 2011)

How the values were obtained:
[1] = tested on: Human immunodeficiency virus 1; assay: Antiviral activity against HIV1 LAV1 infected in phytohemagglutininin-stimulated human PBMC assessed as RT level after 6 days by microdilution plate assay; type: functional, organism-based
[2] = tested on: Hepatitis B virus; assay: Antiviral activity against Hepatitis B virus infected in human HepAD38 assessed as reduction of viral DNA level on day 7 by quantitative-PCR assay analysis; type: functional, organism-based
[3] = tested on: PBMC; assay: Cytotoxicity against phytohemagglutininin-stimulated human PBMC after 6 days by trypan blue exclusion assay; type: cell-based; settings: 144 h
[4] = tested on: CCRF-CEM; assay: Cytotoxicity against human CEM cells after 6 days by trypan blue exclusion assay; type: cell-based; settings: 144 h
[5] = tested on: Vero; assay: Cytotoxicity against african green monkey Vero cells after 3 days by hemocytometry; type: cell-based; settings: Chlorocebus sabaeus, 72 h
[6] = tested on: PBMC; assay: Drug metabolism in human phytohemagglutininin-stimulated human PBMC assessed as compound level per 10^6 cells at 50 uM after 4 hrs by LC-MS/MS analysis; type: ADME, cell-based
[7] = Cytotoxicity against human HepAD38 cells; type: cell-based
[8] = tested on: PBMC; assay: Drug metabolism in human phytohemagglutininin-stimulated human PBMC assessed as 9-(3-azido-2,3-dideoxy-b-L-ribofuranosyl)-2-amino-6-chloropurine level per 10^6 cells at 50 uM after 4 hrs by LC-MS/MS analysis; type: ADME, cell-based
Procedure, shortened: (§1)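 PHA-activated human PBM cells incubated with nucleoside at 50 μM for 4 h at 37 °C, then PBS-washed. Intracellular nucleoside and nucleotide metabolites were extracted with 60% ice-cold methanol, dried, redissolved in HPLC mobile phase, and quantified by LC-MS/MS.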

[9] = tested on: PBMC; assay: Drug metabolism in human phytohemagglutininin-stimulated human PBMC assessed as 9-(3-azido-2,3-dideoxy-b-L-ribofuranosyl)-2-amino-6-chloropurine monophosphate level per 10^6 cells at 50 uM after 4 hrs by LC-MS/MS analysis; type: ADME, cell-based; procedure, shortened: as §1
[10] = tested on: PBMC; assay: Drug metabolism in human phytohemagglutininin-stimulated human PBMC assessed as 9-(3-azido-2,3-dideoxy-b-L-ribofuranosyl)-2-amino-6-chloropurine diphosphate level per 10^6 cells at 50 uM after 4 hrs by LC-MS/MS analysis; type: ADME, cell-based; procedure, shortened: as §1
[11] = tested on: PBMC; assay: Drug metabolism in human phytohemagglutininin-stimulated human PBMC assessed as 9-(3-azido-2,3-dideoxy-b-L-ribofuranosyl)-2-amino-6-chloropurine triphosphate level per 10^6 cells at 50 uM after 4 hrs by LC-MS/MS analysis; type: ADME, cell-based; procedure, shortened: as §1
[12] = tested on: PBMC; assay: Drug metabolism in human phytohemagglutininin-stimulated human PBMC assessed as 30-azido-20,30-dideoxy-b-L-adenosine level per 10^6 cells at 50 uM after 4 hrs by LC-MS/MS analysis; type: ADME, cell-based; procedure, shortened: as §1
[13] = tested on: PBMC; assay: Drug metabolism in human phytohemagglutininin-stimulated human PBMC assessed as 30-azido-20,30-dideoxy-b-L-adenosine monophosphate level per 10^6 cells at 50 uM after 4 hrs by LC-MS/MS analysis; type: ADME, cell-based; procedure, shortened: as §1
[14] = tested on: PBMC; assay: Drug metabolism in human phytohemagglutininin-stimulated human PBMC assessed as 30-azido-20,30-dideoxy-b-L-adenosine diphosphate level per 10^6 cells at 50 uM after 4 hrs by LC-MS/MS analysis; type: ADME, cell-based; procedure, shortened: as §1
[15] = tested on: PBMC; assay: Drug metabolism in human phytohemagglutininin-stimulated human PBMC assessed as 30-azido-20,30-dideoxy-b-L-adenosine triphosphate level per 10^6 cells at 50 uM after 4 hrs by LC-MS/MS analysis; type: ADME, cell-based; procedure, shortened: as §1
[16] = target: Human immunodeficiency virus type 1 reverse transcriptase (Human immunodeficiency virus 1, UniProt Q72547); assay: Binding affinity to HIV1 reverse transcriptase assessed as L-3'-azido-NTP incorporation in nascent DNA
[17] = target: Human immunodeficiency virus type 1 reverse transcriptase (Human immunodeficiency virus 1) (UniProt Q72547); assay: Ratio Kpol to Kd for wild type HIV 1 reverse transcriptase
Procedure, shortened: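 Pre-steady-state single-turnover incorporation by purified WT HIV-1 RT (200 nM, final), pre-incubated with 20 nM T/P substrate, then mixed with nucleotide at varying concentrations plus metal ions. Reaction at 37 °C in 50 mM Tris-HCl pH 7.5, 50 mM KCl, 10 mM MgCl₂. Aliquots quenched in gel loading buffer at 1-60 min. 20mer→21mer conversion quantified on gel. k_obs from burst fit, k_pol and K_d from hyperbolic fit, efficiency taken as k_pol/K_d.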

[18] = target: Human immunodeficiency virus type 1 reverse transcriptase (Human immunodeficiency virus 1) (UniProt Q72547); assay: Selectivity ratio of Kpol to Kd for dATP to Kpol to Kd for compound at HIV1 reverse transcriptase
[19] = target: Human immunodeficiency virus type 1 reverse transcriptase (Human immunodeficiency virus 1) (UniProt Q72547); assay: Selectivity ratio of Kpol to Kd for dCTP to Kpol to Kd for compound at HIV1 reverse transcriptase
[20] = Human immunodeficiency virus 1, LAV1, 144 h
[21] = Hepatitis B virus, HePAD38, 168 h

Compound: CCOC(=O)[C@H](C)NP(=O)(OC[C@@H]1O[C@H](n2cnc3c(Cl)nc(N)nc32)C[C@H]1N=[N+]=[N-])Oc1ccccc1 (stereo not given in full)
- EC50 [1, 20]: 16.5 µM
- EC90 [1, 20]: 55.9 µM
- EC50 [2, 21]: > 100 µM
- IC50 [3]: 71 µM
- IC50 [4]: 23.1 µM
- IC50 [5]: > 100 µM
- Activity [6]: 12 fmol
- Activity [7]: Non-toxic
- Activity [8]: 49 fmol
- Activity [9]: 430 fmol
- Activity [10]: 190 fmol
- Activity [11]: 10 fmol

Compound: CCOC(=O)[C@H](C)NP(=O)(OC[C@@H]1O[C@H](n2cnc3c(N)ncnc32)C[C@H]1N=[N+]=[N-])Oc1ccccc1 (stereo not given in full)
- EC50 [1, 20]: 1.4 µM
- EC90 [1, 20]: 15.6 µM
- EC50 [2, 21]: > 100 µM
- IC50 [3]: > 100 µM
- IC50 [4]: > 100 µM
- IC50 [5]: > 100 µM
- Activity [7]: Non-toxic
- Activity [12]: 7500 fmol
- Activity [13]: 4200 fmol
- Activity [14]: 1200 fmol
- Activity [15]: 7400 fmol

Compound: Cc1cn([C@H]2C[C@H](N=[N+]=[N-])[C@@H](CO)O2)c(=O)[nH]c1=O (stereo in doubt; 27) [ZIDOVUDINE]
- EC50 [1]: > 100 µM
- EC90 [1]: > 100 µM
- EC50 [2]: > 100 µM
- Activity [7]: Non-toxic

Compound: CCOC(=O)[C@H](C)NP(=O)(OC[C@@H]1O[C@H](n2cc(C)c(=O)[nH]c2=O)C[C@H]1N=[N+]=[N-])Oc1ccccc1 (stereo not given in full)
- EC50 [1, 20]: > 100 µM
- EC90 [1, 20]: > 100 µM
- EC50 [2, 21]: > 100 µM
- IC50 [3]: > 100 µM
- IC50 [4]: > 100 µM
- IC50 [5]: > 100 µM
- Activity [7]: Non-toxic

Compound: [N-]=[N+]=N[C@@H]1C[C@@H](n2cnc3c(N)nc(N)nc32)O[C@H]1COP(=O)(O)OP(=O)(O)OP(=O)(O)O
- Kd [16]: 2300 nM
- Ratio [17]: 0.062 µM⁻¹ min⁻¹
- Selectivity ratio [18]: 7340

Compound: Nc1ncnc2c1ncn2[C@H]1C[C@H](O)[C@@H](COP(=O)(O)OP(=O)(O)OP(=O)(O)O)O1
- Ratio [17]: 455 µM⁻¹ min⁻¹

Compound: Cc1cn([C@H]2C[C@H](N=[N+]=[N-])[C@@H](CO[P@](=O)(O)O[P@](=O)(O)OP(=O)(O)O)O2)c(=O)[nH]c1=O (single isomer, unassigned) [ZIDOVUDINE TRIPHOSPHATE]
- Kd [16]: 55000 nM

Compound: Nc1ccn([C@@H]2CS[C@H](CO)O2)c(=O)n1 [LAMIVUDINE]
- EC50 [2, 21]: 0.06 µM
- IC50 [3]: > 100 µM
- IC50 [4]: > 100 µM
- IC50 [5]: > 100 µM
- Activity [7]: Non-toxic

Compound: CCOC(=O)[C@H](C)NP(=O)(OC[C@@H]1O[C@H](n2cnc3c(N)nc(N)nc32)C[C@H]1N=[N+]=[N-])Oc1ccccc1 (stereo not given in full)
- EC50 [1, 20]: 15.8 µM
- EC90 [1, 20]: > 100 µM
- EC50 [2, 21]: > 100 µM
- IC50 [3]: > 100 µM
- IC50 [4]: > 100 µM
- IC50 [5]: > 100 µM
- Activity [7]: Non-toxic

Compound: Nc1ccn([C@H]2C[C@H](O)[C@@H](CO)O2)c(=O)n1 [DOXECITINE]
- Kd [16]: 1100 nM
- Ratio [17]: 65 µM⁻¹ min⁻¹

Compound: CCOC(=O)[C@H](C)NP(=O)(OC[C@@H]1O[C@H](n2cnc3c(Cl)ncnc32)C[C@H]1N=[N+]=[N-])Oc1ccccc1 (stereo not given in full)
- EC50 [1, 20]: 16.5 µM
- EC90 [1, 20]: 83.1 µM
- EC50 [2, 21]: > 100 µM
- IC50 [3]: 69.2 µM
- IC50 [4]: 5.8 µM
- IC50 [5]: > 100 µM
- Activity [7]: Non-toxic

Compound: CCOC(=O)[C@H](C)NP(=O)(OC[C@@H]1O[C@H](n2cnc3c(O)nc(N)nc32)C[C@H]1N=[N+]=[N-])Oc1ccccc1 (stereo not given in full)
- EC50 [1, 20]: > 100 µM
- EC90 [1, 20]: > 100 µM
- EC50 [2, 21]: > 100 µM
- IC50 [3]: > 100 µM
- IC50 [4]: > 100 µM
- IC50 [5]: > 100 µM
- Activity [7]: Non-toxic

Compound: [N-]=[N+]=N[C@@H]1C[C@@H](n2cnc3c(O)nc(N)nc32)O[C@H]1COP(=O)(O)OP(=O)(O)OP(=O)(O)O
- Kd [16]: 230 nM

Compound: [N-]=[N+]=N[C@@H]1C[C@@H](n2cnc3c(N)ncnc32)O[C@H]1COP(=O)(O)OP(=O)(O)OP(=O)(O)O
- Kd [16]: 15000 nM
- Ratio [17]: 0.023 µM⁻¹ min⁻¹
- Selectivity ratio [18]: 19800

Compound: Nc1ccn([C@@H]2CS[C@H](COP(=O)(O)OP(=O)(O)OP(=O)(O)O)O2)c(=O)n1 [LAMIVUDINE TRIPHOSPHATE]
- Kd [16]: 130 nM
- Ratio [17]: 5.46 µM⁻¹ min⁻¹
- Selectivity ratio [19]: 11.9

Compound: Cc1cn([C@H]2C[C@H](N=[N+]=[N-])[C@@H](CO)O2)c(=O)[nH]c1=O (stereo in doubt) [ZIDOVUDINE]
- EC50 [2]: > 10 µM
